Assay results published in ChEMBL document CHEMBL3734760 (Bioorg Med Chem Lett, 2015).

Tests used:
[1] = biological target: Voltage-gated inwardly rectifying potassium channel KCNH2 (Homo sapiens, UniProt Q12809); assay: Inhibition of human ERG assessed as reduction in IKr current
[2] = biological target: Voltage-dependent L-type calcium channel subunit alpha-1C (Homo sapiens, UniProt Q13936); assay: […]
[3] = biological target: T1, Prolyl endopeptidase FAP (Bos taurus, UniProt A5D7B7); assay: Inhibition of bovine serum FAP
T1 sequence (A5D7B7 whole entry): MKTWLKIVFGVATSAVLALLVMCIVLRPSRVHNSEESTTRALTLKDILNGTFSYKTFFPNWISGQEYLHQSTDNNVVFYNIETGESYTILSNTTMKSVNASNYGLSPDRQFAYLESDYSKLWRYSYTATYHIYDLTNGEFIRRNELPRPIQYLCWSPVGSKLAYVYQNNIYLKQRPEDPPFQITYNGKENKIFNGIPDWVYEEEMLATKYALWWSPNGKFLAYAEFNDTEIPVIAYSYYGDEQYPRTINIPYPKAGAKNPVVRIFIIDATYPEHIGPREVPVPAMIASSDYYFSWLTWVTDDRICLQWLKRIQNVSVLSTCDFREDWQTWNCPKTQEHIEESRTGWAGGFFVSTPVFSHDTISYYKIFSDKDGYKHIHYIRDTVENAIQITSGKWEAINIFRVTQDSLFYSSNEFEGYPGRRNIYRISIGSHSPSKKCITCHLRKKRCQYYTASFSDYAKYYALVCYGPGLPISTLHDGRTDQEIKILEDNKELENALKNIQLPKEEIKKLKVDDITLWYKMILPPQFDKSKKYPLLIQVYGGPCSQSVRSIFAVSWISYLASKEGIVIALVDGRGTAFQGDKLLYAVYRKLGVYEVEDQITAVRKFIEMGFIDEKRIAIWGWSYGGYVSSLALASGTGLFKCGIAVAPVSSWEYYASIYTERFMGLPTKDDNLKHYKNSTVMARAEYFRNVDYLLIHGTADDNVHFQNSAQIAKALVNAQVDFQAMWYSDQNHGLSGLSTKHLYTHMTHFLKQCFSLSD

[4] = test system: Canis familiaris; assay: Dose normalized AUC in dog at 1 mg/kg, iv and 2 mg/kg, po; type: ADME, organism-based, Canis lupus familiaris; conditions: in vivo
Method in brief: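 Dogs were dosed 1 mg/kg iv and 2 mg/kg po. AUC is reported normalized to dose in µM h/mg/kg.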

[5] = biological target: Dipeptidyl peptidase 2 (Homo sapiens, UniProt Q9UHL4); assay: Inhibition of N-terminal FLAG tagged human QPP expressed in Sf9 cells using Nle-Pro-AMC substrate after 30 mins by plate reader analysis
[6] = Plasma clearance in rat at 1 mg/kg, iv and 2 mg/kg, po; type: ADME, organism-based
Method in brief: (§1)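 Rats received 1 mg/kg iv plus 2 mg/kg po, or 0.4 mg/kg iv alone. Plasma clearance is reported in ml/min/kg, half-life in h, and AUC normalized to dose in µM h/mg/kg.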

[7] = Half life in rat at 1 mg/kg, iv and 2 mg/kg, po; type: ADME, organism-based; conditions: in vivo; method in brief: as §1
[8] = test system: Rattus norvegicus; assay: Dose normalized AUC in rat at 1 mg/kg, iv and 2 mg/kg, po; type: ADME, organism-based; conditions: in vivo; method in brief: as §1
[9] = biological target: Dipeptidyl peptidase 8 (Homo sapiens, UniProt Q6V1X1); assay: Inhibition of C-terminal His-tagged DPP8 (unknown origin) expressed in COS7 cells using H-Ala-Pro-pNA substrate preincubated for 15 mins; type: cell-based, COS-7
[10] = Plasma clearance in dog at 1 mg/kg, iv and 2 mg/kg, po; type: ADME, organism-based, Canis lupus familiaris
[11] = Oral bioavailability in dog at 2 mg/kg; type: ADME, organism-based, Canis lupus familiaris; conditions: in vivo
[12] = Half life in dog at 1 mg/kg, iv and 2 mg/kg, po; type: ADME, organism-based, Canis lupus familiaris; conditions: in vivo
[13] = Oral bioavailability in rat at 2 mg/kg; type: ADME, organism-based; conditions: in vivo; method in brief: as §1

Sequence of Voltage-dependent L-type calcium channel subunit alpha-1C (Q13936 whole entry): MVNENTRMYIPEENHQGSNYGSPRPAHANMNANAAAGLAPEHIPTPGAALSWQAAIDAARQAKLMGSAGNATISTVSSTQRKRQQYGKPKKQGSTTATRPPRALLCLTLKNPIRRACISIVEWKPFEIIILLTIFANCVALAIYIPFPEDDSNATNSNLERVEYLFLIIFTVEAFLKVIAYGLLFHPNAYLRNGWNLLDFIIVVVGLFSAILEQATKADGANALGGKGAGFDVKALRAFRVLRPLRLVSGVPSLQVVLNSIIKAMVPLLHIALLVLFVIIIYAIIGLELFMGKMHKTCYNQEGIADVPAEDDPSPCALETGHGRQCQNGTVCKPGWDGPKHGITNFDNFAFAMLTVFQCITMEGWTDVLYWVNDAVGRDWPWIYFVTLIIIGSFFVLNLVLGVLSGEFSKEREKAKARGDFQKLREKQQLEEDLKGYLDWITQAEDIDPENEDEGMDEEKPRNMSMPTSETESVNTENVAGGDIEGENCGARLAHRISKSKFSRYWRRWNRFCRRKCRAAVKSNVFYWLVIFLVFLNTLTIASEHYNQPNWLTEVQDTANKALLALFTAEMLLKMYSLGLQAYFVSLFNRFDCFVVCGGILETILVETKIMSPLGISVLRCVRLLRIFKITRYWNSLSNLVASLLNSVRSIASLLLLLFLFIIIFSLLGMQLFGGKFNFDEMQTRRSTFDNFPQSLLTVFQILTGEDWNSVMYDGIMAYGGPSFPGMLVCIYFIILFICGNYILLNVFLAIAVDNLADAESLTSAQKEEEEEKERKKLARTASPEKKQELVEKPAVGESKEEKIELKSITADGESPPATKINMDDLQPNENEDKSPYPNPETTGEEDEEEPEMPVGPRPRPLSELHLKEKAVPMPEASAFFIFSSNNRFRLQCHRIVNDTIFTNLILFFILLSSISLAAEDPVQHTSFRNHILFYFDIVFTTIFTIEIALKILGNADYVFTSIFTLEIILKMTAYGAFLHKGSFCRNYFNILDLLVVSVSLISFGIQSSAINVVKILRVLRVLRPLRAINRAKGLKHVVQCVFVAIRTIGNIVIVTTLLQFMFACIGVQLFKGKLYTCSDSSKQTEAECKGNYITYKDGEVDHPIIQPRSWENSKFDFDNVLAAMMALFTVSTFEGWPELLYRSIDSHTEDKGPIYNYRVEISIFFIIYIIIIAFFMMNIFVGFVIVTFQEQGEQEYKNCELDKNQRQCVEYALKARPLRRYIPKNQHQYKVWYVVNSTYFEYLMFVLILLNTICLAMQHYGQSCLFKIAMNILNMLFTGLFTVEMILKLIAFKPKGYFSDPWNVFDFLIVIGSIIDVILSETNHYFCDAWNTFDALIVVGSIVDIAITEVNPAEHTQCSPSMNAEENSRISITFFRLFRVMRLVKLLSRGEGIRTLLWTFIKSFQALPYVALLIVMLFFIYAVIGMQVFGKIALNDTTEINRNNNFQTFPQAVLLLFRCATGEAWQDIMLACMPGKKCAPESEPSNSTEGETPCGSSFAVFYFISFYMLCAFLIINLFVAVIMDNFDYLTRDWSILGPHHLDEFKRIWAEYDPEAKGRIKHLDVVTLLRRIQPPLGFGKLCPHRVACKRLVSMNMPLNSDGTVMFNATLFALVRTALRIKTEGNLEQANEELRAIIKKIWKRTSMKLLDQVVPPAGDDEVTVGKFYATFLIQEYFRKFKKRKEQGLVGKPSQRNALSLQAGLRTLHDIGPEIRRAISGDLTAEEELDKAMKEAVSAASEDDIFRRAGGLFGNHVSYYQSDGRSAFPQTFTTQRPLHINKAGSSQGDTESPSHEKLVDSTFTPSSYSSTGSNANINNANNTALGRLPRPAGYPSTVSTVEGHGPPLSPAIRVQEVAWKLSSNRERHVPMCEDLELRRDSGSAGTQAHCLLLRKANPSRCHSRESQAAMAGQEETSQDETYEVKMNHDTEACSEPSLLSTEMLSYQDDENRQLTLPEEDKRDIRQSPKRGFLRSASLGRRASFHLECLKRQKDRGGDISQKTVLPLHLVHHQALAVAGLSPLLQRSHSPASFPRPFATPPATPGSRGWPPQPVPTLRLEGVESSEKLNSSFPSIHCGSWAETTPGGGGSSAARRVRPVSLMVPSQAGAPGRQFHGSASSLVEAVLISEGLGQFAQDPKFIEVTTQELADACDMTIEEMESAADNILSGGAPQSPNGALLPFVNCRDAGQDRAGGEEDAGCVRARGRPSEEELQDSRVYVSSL
Sequence of Dipeptidyl peptidase 8 (Q6V1X1 whole entry): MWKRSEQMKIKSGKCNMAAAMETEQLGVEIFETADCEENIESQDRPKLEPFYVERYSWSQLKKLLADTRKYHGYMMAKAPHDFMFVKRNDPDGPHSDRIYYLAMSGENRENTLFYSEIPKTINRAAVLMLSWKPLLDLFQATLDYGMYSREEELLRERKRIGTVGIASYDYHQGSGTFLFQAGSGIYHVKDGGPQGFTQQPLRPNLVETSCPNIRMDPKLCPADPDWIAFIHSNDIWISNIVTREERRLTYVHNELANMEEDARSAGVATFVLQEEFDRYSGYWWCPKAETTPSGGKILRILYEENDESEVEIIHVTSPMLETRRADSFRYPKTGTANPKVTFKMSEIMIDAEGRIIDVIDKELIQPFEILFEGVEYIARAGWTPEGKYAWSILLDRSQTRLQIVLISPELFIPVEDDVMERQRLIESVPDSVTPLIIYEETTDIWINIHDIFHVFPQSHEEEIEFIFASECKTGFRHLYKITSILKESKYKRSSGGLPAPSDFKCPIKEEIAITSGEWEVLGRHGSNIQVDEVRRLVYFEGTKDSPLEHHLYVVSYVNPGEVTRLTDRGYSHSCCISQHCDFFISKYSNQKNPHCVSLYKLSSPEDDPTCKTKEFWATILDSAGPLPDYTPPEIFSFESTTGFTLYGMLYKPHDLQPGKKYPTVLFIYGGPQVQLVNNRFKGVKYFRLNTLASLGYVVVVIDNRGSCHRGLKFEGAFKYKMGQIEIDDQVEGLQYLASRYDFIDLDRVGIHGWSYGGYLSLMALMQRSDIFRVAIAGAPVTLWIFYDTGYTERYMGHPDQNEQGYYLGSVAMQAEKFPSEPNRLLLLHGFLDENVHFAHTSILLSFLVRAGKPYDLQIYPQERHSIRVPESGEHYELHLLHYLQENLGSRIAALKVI
Sequence of Voltage-gated inwardly rectifying potassium channel KCNH2 (Q12809 whole entry): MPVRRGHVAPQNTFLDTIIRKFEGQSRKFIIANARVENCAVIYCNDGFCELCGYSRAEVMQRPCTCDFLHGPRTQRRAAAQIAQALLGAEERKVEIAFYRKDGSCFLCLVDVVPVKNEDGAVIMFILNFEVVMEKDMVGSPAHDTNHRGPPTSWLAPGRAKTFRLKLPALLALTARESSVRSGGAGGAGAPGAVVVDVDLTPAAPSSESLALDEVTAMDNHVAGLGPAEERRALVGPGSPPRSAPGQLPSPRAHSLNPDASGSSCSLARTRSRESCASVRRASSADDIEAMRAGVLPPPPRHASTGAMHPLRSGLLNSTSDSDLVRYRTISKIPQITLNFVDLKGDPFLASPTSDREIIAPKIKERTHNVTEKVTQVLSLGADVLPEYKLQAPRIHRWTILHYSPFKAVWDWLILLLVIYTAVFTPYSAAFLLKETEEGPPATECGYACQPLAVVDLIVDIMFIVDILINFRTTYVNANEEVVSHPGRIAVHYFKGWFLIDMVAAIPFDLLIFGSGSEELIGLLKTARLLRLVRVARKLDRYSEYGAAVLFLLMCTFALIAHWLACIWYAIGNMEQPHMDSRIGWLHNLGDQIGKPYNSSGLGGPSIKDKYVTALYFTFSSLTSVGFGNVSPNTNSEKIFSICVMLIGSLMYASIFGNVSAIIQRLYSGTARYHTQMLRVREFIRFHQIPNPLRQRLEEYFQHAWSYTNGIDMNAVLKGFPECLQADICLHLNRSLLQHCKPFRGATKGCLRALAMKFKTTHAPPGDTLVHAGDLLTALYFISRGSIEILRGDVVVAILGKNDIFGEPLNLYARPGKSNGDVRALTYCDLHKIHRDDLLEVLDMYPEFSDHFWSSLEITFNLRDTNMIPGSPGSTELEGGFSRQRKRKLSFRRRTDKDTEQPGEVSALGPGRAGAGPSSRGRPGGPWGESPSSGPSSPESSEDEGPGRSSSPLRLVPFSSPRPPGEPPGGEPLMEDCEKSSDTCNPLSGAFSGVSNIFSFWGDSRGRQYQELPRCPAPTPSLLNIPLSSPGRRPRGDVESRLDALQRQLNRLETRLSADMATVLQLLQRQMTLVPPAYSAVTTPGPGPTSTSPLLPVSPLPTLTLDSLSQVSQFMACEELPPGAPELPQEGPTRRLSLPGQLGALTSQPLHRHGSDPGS

Row | IC50 [3] [µM] | IC50 [5] [µM] | clearance [6] [mL/min/kg] | half-life [7] [h] | AUC/dose [8] [µM·h/mg/kg] | IC50 [9] [µM] | SMILES | other results
1 | 8.8 | > 100 | 16 | 2 | 2.5 | > 100 | CS(=O)(=O)Nc1n[nH]c2c1CN([C@H]1CO[C@H](c3cc(F)ccc3F)[C@@H](N)C1)C2 | –
2 | 32 | – | 12 | 2.1 | 3.4 | – | CCS(=O)(=O)Nc1n[nH]c2c1CN([C@H]1CO[C@H](c3cc(F)ccc3F)[C@@H](N)C1)C2 | –
3 | > 100 | > 100 | – | – | – | > 100 | CCCS(=O)(=O)n1cc2c(n1)CN([C@H]1CO[C@H](c3cc(F)ccc3F)[C@@H](N)C1)C2 | –
4 | 22 | > 100 | 64 | 5.5 | 0.6 | > 100 | N[C@H]1C[C@@H](N2Cc3[nH]nc(NC(=O)C4CC4)c3C2)CO[C@@H]1c1cc(F)ccc1F | –
5 | 3.8 | > 100 | 24 | 1.5 | 1.6 | – | N[C@H]1C[C@@H](N2Cc3[nH]nc(NS(=O)(=O)C4CC4)c3C2)CO[C@@H]1c1cc(F)ccc1F | –
6 | 69 | > 100 | 1.6 | 5.2 | 22 | > 100 | CCS(=O)(=O)n1cc2c(n1)CN([C@H]1CO[C@H](c3cc(F)ccc3F)[C@@H](N)C1)C2 | IC50 [1]: > 60 µM; clearance [10]: 3.3 mL/min/kg; bioavailability [11]: 100%; IC50 [2]: > 30 µM; AUC/dose [4]: 25 µM·h/mg/kg; half-life [12]: 13 h; bioavailability [13]: 84%
7 | 32 | > 100 | – | – | – | > 100 | N[C@H]1C[C@@H](N2Cc3[nH]nc(NS(=O)(=O)CC(F)(F)F)c3C2)CO[C@@H]1c1cc(F)ccc1F | –
8 | 14 | – | – | – | – | – | N[C@H]1C[C@@H](N2Cc3[nH]nc(S(=O)(=O)c4ccccc4)c3C2)CO[C@@H]1c1cc(F)ccc1F | –
9 | 27 | > 100 | – | – | – | – | N[C@H]1C[C@@H](N2Cc3[nH]nc(NC(=O)c4ccncc4)c3C2)CO[C@@H]1c1cc(F)ccc1F | –
10 | > 100 | > 100 | – | – | – | – | N[C@H]1C[C@@H](N2Cc3cn(S(=O)(=O)c4cccc(C(F)(F)F)c4)nc3C2)CO[C@@H]1c1cc(F)ccc1F | –
11 | 50 | – | 41 | 1.5 | 0.9 | – | N[C@H]1C[C@@H](N2Cc3cn(S(=O)(=O)C4CCCC4)nc3C2)CO[C@@H]1c1cc(F)ccc1F | –
12 | 47 | > 100 | 60 | 2.2 | 0.7 | > 100 | CCC(=O)Nc1n[nH]c2c1CN([C@H]1CO[C@H](c3cc(F)ccc3F)[C@@H](N)C1)C2 | –
13 | 6.3 | – | – | – | – | – | N[C@H]1C[C@@H](N2Cc3[nH]nc(NS(=O)(=O)c4c[nH]cn4)c3C2)CO[C@@H]1c1cc(F)ccc1F | –
14 | > 100 | > 100 | – | – | – | > 100 | N[C@H]1C[C@@H](N2Cc3cn(S(=O)(=O)C(F)(F)F)nc3C2)CO[C@@H]1c1cc(F)ccc1F | –
15 | 95 | – | – | – | – | – | Cn1cnc(S(=O)(=O)n2cc3c(n2)CN([C@H]2CO[C@H](c4cc(F)ccc4F)[C@@H](N)C2)C3)c1 | –

Second part, the compound before the results:

Row | SMILES | IC50 [3] [µM] | IC50 [5] [µM] | clearance [6] [mL/min/kg] | half-life [7] [h] | AUC/dose [8] [µM·h/mg/kg] | IC50 [9] [µM] | other results
16 | N[C@H]1C[C@@H](N2Cc3cn[nH]c3C2)CO[C@@H]1c1cc(F)ccc1F | > 100 | – | – | – | – | – | IC50 [1]: > 30 µM; IC50 [2]: > 30 µM; AUC/dose [4]: 16 µM·h/mg/kg
17 | N[C@H]1C[C@@H](N2Cc3cnn(S(=O)(=O)C4CCCC4)c3C2)CO[C@@H]1c1cc(F)ccc1F | 26 | > 100 | 96 | 0.5 | 0.4 | > 100 | –
18 | N[C@H]1C[C@@H](N2Cc3[nH]nc(NC(=O)c4nccs4)c3C2)CO[C@@H]1c1cc(F)ccc1F | 40 | – | – | – | – | – | –
19 | N[C@H]1C[C@@H](N2Cc3cn(S(=O)(=O)C4CC4)nc3C2)CO[C@@H]1c1cc(F)ccc1F | > 100 | – | 0.9 | 6.2 | 47 | > 100 | clearance [10]: 1.6 mL/min/kg; bioavailability [11]: 90%; IC50 [2]: > 30 µM; AUC/dose [4]: 25 µM·h/mg/kg; half-life [12]: 17 h
20 | N[C@H]1C[C@@H](N2Cc3[nH]nc(NS(=O)(=O)Cc4ccncc4)c3C2)CO[C@@H]1c1cc(F)ccc1F | 60 | – | – | – | – | > 100 | –
21 | CC(C)S(=O)(=O)c1n[nH]c2c1CN([C@H]1CO[C@H](c3cc(F)ccc3F)[C@@H](N)C1)C2 | 16 | > 100 | – | – | – | > 100 | –
22 | Cn1cnc(S(=O)(=O)n2ncc3c2CN([C@H]2CO[C@H](c4cc(F)ccc4F)[C@@H](N)C2)C3)c1 | 45 | – | – | – | – | – | –
23 | CC(C)S(=O)(=O)n1cc2c(n1)CN([C@H]1CO[C@H](c3cc(F)ccc3F)[C@@H](N)C1)C2 | > 100 | > 100 | 7 | 1.3 | 5.6 | > 100 | bioavailability [13]: 93%
24 | CS(=O)(=O)c1n[nH]c2c1CN([C@H]1CO[C@H](c3cc(F)ccc3F)[C@@H](N)C1)C2 | 20 | > 100 | – | – | – | – | –
25 | N[C@H]1C[C@@H](N2Cc3cnn(S(=O)(=O)C4CC4)c3C2)CO[C@@H]1c1cc(F)ccc1F | 54 | – | 24 | 1.6 | 1.7 | > 100 | bioavailability [13]: 79%
26 | N[C@H]1C[C@@H](N2Cc3cn(S(=O)(=O)c4ccccc4)nc3C2)CO[C@@H]1c1cc(F)ccc1F | > 100 | – | – | – | – | – | –
27 | CS(=O)(=O)n1cc2c(n1)CN([C@H]1CO[C@H](c3cc(F)ccc3F)[C@@H](N)C1)C2 [OMARIGLIPTIN] | > 100 | > 100 | – | – | 48 | > 100 | clearance [10]: 0.9 mL/min/kg; bioavailability [11]: 100%; IC50 [2]: > 30 µM; AUC/dose [4]: 54 µM·h/mg/kg; half-life [12]: 22 h
